From ChEMBL document CHEMBL2151029, “Synthesis of N-(5-chloro-6-(quinolin-3-yloxy)pyridin-3-yl)benzenesulfonamide derivatives as non-TZD peroxisome proliferator-activated receptor γ (PPARγ) agonist” (Eur J Med Chem, 2012) come the findings set out here.

The target of data set [1] is T1, Peroxisome proliferator-activated receptor gamma (Mus musculus) (UniProt P37238).
T1 sequence (whole entry): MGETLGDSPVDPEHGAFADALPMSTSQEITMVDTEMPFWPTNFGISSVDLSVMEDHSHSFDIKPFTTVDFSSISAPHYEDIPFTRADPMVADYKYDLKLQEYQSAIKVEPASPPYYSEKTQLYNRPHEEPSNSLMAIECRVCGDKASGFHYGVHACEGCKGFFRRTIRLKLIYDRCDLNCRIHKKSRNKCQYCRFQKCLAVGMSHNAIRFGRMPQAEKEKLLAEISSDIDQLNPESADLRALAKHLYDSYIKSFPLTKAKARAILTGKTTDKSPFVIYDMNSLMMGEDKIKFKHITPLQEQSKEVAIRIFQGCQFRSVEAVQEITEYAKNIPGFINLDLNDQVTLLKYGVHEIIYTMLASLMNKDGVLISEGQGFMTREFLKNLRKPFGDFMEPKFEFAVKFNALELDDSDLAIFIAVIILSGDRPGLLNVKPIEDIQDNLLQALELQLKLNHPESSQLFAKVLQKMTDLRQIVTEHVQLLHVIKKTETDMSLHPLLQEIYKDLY
The experiment in a line: Agonist activity at PPARgamma receptor in mouse 3T3-L1 cells assessed as adipogenesis at 20 ug/mL relative to insulin. The class given is functional, cell-based. The method in brief: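 3T3-L1 cells were treated with compound at 20 µg/ml in the presence of insulin and adipogenesis was measured. The response to a potent PPARγ full agonist at 1 µM was set as 100%. Emax (%) is the maximal adipogenic activity with test compound.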

The target of data set [2] is T2, Peroxisome proliferator-activated receptor gamma (Homo sapiens) (UniProt P37231).
T2 sequence (whole entry): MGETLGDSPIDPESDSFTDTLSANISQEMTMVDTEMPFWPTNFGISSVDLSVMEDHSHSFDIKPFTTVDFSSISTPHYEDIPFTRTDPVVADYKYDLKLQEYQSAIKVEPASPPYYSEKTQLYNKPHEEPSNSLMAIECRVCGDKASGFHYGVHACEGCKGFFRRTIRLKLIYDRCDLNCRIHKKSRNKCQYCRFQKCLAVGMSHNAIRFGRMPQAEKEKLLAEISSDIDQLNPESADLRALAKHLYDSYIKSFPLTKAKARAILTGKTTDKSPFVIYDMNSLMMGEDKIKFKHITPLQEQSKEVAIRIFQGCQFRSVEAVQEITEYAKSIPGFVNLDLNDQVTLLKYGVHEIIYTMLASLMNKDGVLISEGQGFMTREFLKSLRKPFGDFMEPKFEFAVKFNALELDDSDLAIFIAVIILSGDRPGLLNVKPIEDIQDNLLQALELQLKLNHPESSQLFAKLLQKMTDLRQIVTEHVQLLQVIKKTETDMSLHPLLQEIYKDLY
The experiment in a line: Agonist activity at human PPARgamma receptor expressed in HEK293 cells at 10 uM relative to PPARgamma full agonist at 1 uM.

The nature of data set [3]: Cmax in db/db mouse at 100 mg/kg, po. The class given is ADME, organism-based. Also noted: dose 100 mg/kg, route oral. The conditions noted are these: in vivo. Put shortly: (§1)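 Female db/db mice received a single 100 mg/kg oral dose as a suspension in 0.5% CMC and Tween 80 (10 mL/kg), n = 4 per time point. Blood was drawn at 0.08 to 8.0 h and plasma was kept at -80 °C. Compound levels were measured by HPLC. Parameters came from non-compartmental analysis: Cmax and Tmax read directly, λz from terminal log-linear regression, T1/2 = 0.693/λz.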

In data set [4] the test system is Mus musculus. Briefly: Volume of distribution in db/db mouse at 100 mg/kg, po. The class given is ADME, organism-based. Also noted: dose 100 mg/kg, route oral. The settings on record: in vivo. Put shortly:
as §1

Data set [5] deals with Mus musculus. Briefly: Antihyperglycemic activity in db/db mouse assessed as plasma glucose reduction at 50 mg/kg administered BID for 10 days relative to control. The format is functional. On the set-up: scale not given: the % may be the effect or the level left. Put shortly: (§2)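 Male db/db mice, 5 to 7 weeks old and bred in-house, were fed a chow diet and dosed b.i.d. for 10 days. Plasma glucose and body weight gain were assessed at the end of the study.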

Data set [6] is described as follows: Terminal elimination half life in db/db mouse at 100 mg/kg, po. The class given is ADME, organism-based. Also noted: dose 100 mg/kg, route oral. The conditions noted are these: in vivo, read-out: beta t1/2 (converted). Put shortly:
as §1

Data set [7] relates to Mus musculus. The experiment in a line: Toxicity in db/db mouse assessed as body weight gain at 50 mg/kg administered BID relative to control. The format is organism-based. On the set-up: dose 50 mg/kg. The settings on record: in vivo. Put shortly: as §2
Data set [8] can be described thus: Clearance in db/db mouse at 100 mg/kg, po. The class given is ADME, organism-based. Also noted: dose 100 mg/kg, route oral. The conditions noted are these: in vivo. Put shortly: as §1
Data set [9] in a line: Drug excretion in db/db mouse assessed as elimination rate constant at 100 mg/kg, po. The settings on record: in vivo. The class given is ADME, organism-based. On the set-up: dose 100 mg/kg, route oral. The method in brief: as §1
Data set [10] can be described thus: AUC (0 to 8 hrs) in db/db mouse at 100 mg/kg, po. The format is ADME, organism-based. Also noted: time < 8 hr, dose 100 mg/kg, route oral. The settings on record: plasma. Put shortly:
as §1

A short description of data set [11]: Tmax in db/db mouse at 100 mg/kg, po. The class given is ADME, organism-based. Also noted: dose 100 mg/kg, route oral. The conditions noted are these: in vivo. Put shortly: as §1
For data set [12], the system named is Mus musculus. Briefly: Antihyperglycemic activity in db/db mouse assessed as plasma glucose reduction at 5 mg/kg administered BID for 10 days relative to control. The format is functional. On the set-up: scale not given: the % may be the effect or the level left. Put shortly: as §2

For the compound `O=S(=O)(Nc1cnc(Oc2cnc3ccccc3c2)c(Cl)c1)c1ccc(Cl)c(Cl)c1`, the values for the Emax in data set [1] and in data set [2] were 35% and 56%, respectively.
As for `O=S(=O)(Nc1cnc(Oc2cnc3ccccc3c2)c(Cl)c1)c1cccc(F)c1`, the values for the Emax in [1] and in [2] were 80% and 62%, respectively.
The corresponding values for `COc1ccc(OC)c(S(=O)(=O)Nc2cnc(Oc3cnc4ccccc4c3)c(Cl)c2)c1` are 54% and 71%.
Broadly, the Cmax is the highest concentration seen after dosing. What is called CL/F is the apparent clearance, not corrected for the fraction that reaches the circulation. The AUC(0-t) is the area under the concentration-time curve up to a stated or last time point. One may read the Tmax as the time from dosing to the highest level. `COc1ccc(S(=O)(=O)Nc2cnc(Oc3cnc4ccccc4c3)c(Cl)c2)cc1OC`: the Cmax in [3] is 33900 ng/mL. Also, the Vd in the data set on Mus musculus [4] was 1.23 L/kg. Further, the Emax worked out at 60% in [1] and 93% in data set [2]. Besides, the results for the Activity with Mus musculus [5] and in the data set on Mus musculus [7] were 40% and 9%, respectively. For the same compound, the half-life in data set [6] is 2.99 h. Moreover, the CL/F in [8] is 4.67 mL/min/kg. Also, the k el in data set [9] is 6.39e-05 s⁻¹. Besides, the AUC(0-t) at 8 h in data set [10] stood at 146000 ng·h/mL. In addition, the Tmax in data set [11] was 0.25 h.
For `Cc1ccccc1S(=O)(=O)Nc1cnc(Oc2cnc3ccccc3c2)c(Cl)c1`, the Emax in [1] worked out at 95%; in data set [2] it was 43%.
The matching figures for `Cc1cccc(S(=O)(=O)Nc2cnc(Oc3cnc4ccccc4c3)c(Cl)c2)c1`: 90% and 36%.
As for `Cc1cc(F)ccc1S(=O)(=O)Nc1cnc(Oc2cnc3ccccc3c2)c(Cl)c1`, the Emax in [1] came to 73%; in data set [2], 83%.
The matching figures for `O=S(=O)(Nc1cnc(Oc2cnc3ccccc3c2)c(Cl)c1)c1ccc(F)cc1Cl`: 51% and 39%.
The matching figures for `O=S(=O)(Nc1cnc(Oc2cnc3ccccc3c2)c(Cl)c1)c1cccc(C(F)(F)F)c1`: 75% and 50%.
For the compound `CN(CCOc1ccc(CC2SC(=O)NC2=O)cc1)c1ccccn1` (stereo not given) [ROSIGLITAZONE], the Activity with Mus musculus [12] stood at 52%.
Consider `Cc1ccc(S(=O)(=O)Nc2cnc(Oc3cnc4ccccc4c3)c(Cl)c2)c(C)c1`, for which the Emax worked out at 67% in data set [1] and 31% in [2].
As to `O=S(=O)(Nc1cnc(Oc2cnc3ccccc3c2)c(Cl)c1)c1ccc(C(F)(F)F)cc1Cl`, the Emax turned out to be 57% in data set [1] and 86% in data set [2].
Compound `O=S(=O)(Nc1cnc(Oc2cnc3ccccc3c2)c(Cl)c1)c1ccc(F)c(F)c1` gave a Cmax in data set [3] of 8330 ng/mL. Besides, in the data set on Mus musculus [4], the Vd was determined as 4.78 L/kg. The Emax in [1] amounted to 95%; in [2], 86%. Also, the half-life in data set [6] is 1.76 h. In addition, the CL/F in data set [8] was 31.2 mL/min/kg. Moreover, the k el in data set [9] is 0.000108 s⁻¹. For the same compound, the AUC(0-t) at 8 h in [10] came to 25400 ng·h/mL. The Tmax in data set [11] was 0.5 h.
Take `O=S(=O)(Nc1cnc(Oc2cnc3ccccc3c2)c(Cl)c1)c1ccc(F)cc1F`: the Emax in [1] came out at 56%; in data set [2], 32%.
The corresponding values for `O=S(=O)(Nc1cnc(Oc2cnc3ccccc3c2)c(Cl)c1)c1ccc(F)c(Cl)c1` are 56% and 28%.
